Measured values as given in ChEMBL document CHEMBL1143104, “Identification and characterization of pyrrolidine diastereoisomers as potent functional agonists and antagonists of the human melanocortin-4 receptor” (Bioorg Med Chem Lett, 2008).
The source made the active and inactive calls. No cut-off for these calls is given here.

Columns and labels:
Melanocortin receptor 4 [1] = target: T1, Melanocortin receptor 4 (Homo sapiens, UniProt P32245); assay: Displacement of [125I]NDP-MSH from human MC4 receptor expressed in HEK293 cells; assay type: cell-based
Outline: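 HEK293 cells expressing human MC4R, radioligand competition binding with [125I]-NDP-MSH. Ki values are the average of two or more independent measurements.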

Melanocortin receptor 4 [2] = target: T1, Melanocortin receptor 4; assay: Agonist activity at human MC4 receptor expressed in CHO cells assessed as accumulation of cAMP production; assay type: functional, cell-based
Outline: (§1)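 CHO cells transfected with human MC4R were stimulated by compound and accumulated cAMP was measured by ELISA. Intrinsic activity is expressed relative to α-MSH. Representative experiments were run 2–8 times.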

Melanocortin receptor 4 [3] = target: T1, Melanocortin receptor 4; assay: Intrinsic activity at human MC4 receptor expressed in CHO cells assessed as accumulation of cAMP production relative to alphaMSH; assay type: functional, cell-based; outline: as §1
Melanocortin receptor 3 = Melanocortin receptor 3 (Homo sapiens, UniProt P41968); assay: Binding affinity to MC3R
Melanocortin receptor 5 = Melanocortin receptor 5 (Homo sapiens, UniProt P33032); assay: Binding affinity to MC5R
[4] = Clearance in rat at 2.5 mg/kg, iv; assay type: ADME, organism-based; design: dose 2.5 mg/kg, route intravenous; conditions: in vivo
Outline: (§2)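 Rat pharmacokinetics: single 2.5 mg/kg iv injection and separately 10 mg/kg oral gavage. Plasma CL, Vd, t1/2, AUC, Cmax, Tmax and oral bioavailability were derived. Whole-brain concentration was measured at 1 and 4 h after oral dosing and expressed as a brain/plasma ratio. Values are the average of three animals.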

[5] = Volume of distribution in rat in rat at 2.5 mg/kg, iv; assay type: ADME, organism-based; design: dose 2.5 mg/kg, route intravenous; conditions: in vivo; outline: as §2
[6] = Half life in rat at 2.5 mg/kg, iv; assay type: ADME, organism-based; design: dose 2.5 mg/kg, route intravenous; conditions: in vivo; outline: as §2
[7] = AUC in rat at 2.5 mg/kg, iv; assay type: ADME, organism-based; design: dose 2.5 mg/kg, route intravenous; conditions: plasma; outline: as §2
[8] = Cmax in rat at 10 mg/kg, po; assay type: ADME, organism-based; design: dose 10 mg/kg, route oral; conditions: in vivo; outline: as §2
[9] = Tmax in rat at 10 mg/kg, po; assay type: ADME, organism-based; design: dose 10 mg/kg, route oral; conditions: in vivo; outline: as §2
[10] = AUC in rat at 10 mg/kg, po; assay type: ADME, organism-based; design: dose 10 mg/kg, route oral; conditions: plasma; outline: as §2
[11] = Drug level in rat brain at 10 mg/kg, po after 4 hrs; assay type: ADME, organism-based; design: dose 10 mg/kg, route oral; conditions: read-out: Drug uptake; outline: as §2
[12] = Ratio of drug level in brain to plasma in rat at 10 mg/kg, po after 4 hrs; assay type: ADME, organism-based; design: dose 10 mg/kg, route oral; conditions: read-out: BPR; outline: as §2
[13] = Apparent permeability across human Caco-2 cells from apical to basolateral side; assay type: ADME, cell-based
Outline: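 Caco-2 monolayer permeability, apical-to-basolateral Papp in nm/s. The (b to a)/(a to b) ratio was also determined as an efflux measure.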

Caco-2 = assay: Ratio of permeability across human Caco-2 cells from basolateral to apical side to apical to basolateral side; assay type: ADME, cell-based
[14] = Distribution coefficient, log D by shake flask method; assay type: physicochemical; conditions: octanol/water
Outline: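 log D was measured by the shake-flask method.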

[15] = Ratio of drug level in brain to plasma in po dosed DIO rat after 7 days; assay type: ADME, organism-based; conditions: read-out: BPR
Outline: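 Chronic study in DIO rats given 3, 10 or 30 mg/kg orally once daily. A satellite group was sampled on day 1 and day 7 for plasma concentration-time profiles and brain/plasma ratio.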

[16] = Bioavailability in rat at 10 mg/kg, po; assay type: ADME, organism-based; conditions: in vivo; outline: as §2
Rattus norvegicus [17] = assay: Suppression of food intake in ip dosed DIO rat after 24 hrs relative to control; assay type: functional, organism-based
Outline: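 Male DIO rats were food-deprived overnight and on the test day. They were dosed ip at 3, 10 or 30 mg/kg in sterile water, and food was returned 1 h later. Cumulative intake was measured at set intervals over 24 h and compared with vehicle-treated rats.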

Rattus norvegicus [18] = assay: Reduction of body weight in po dosed DIO rat; assay type: functional, organism-based
Outline: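 Male DIO rats, separate groups, dosed orally once daily 1 h before lights out for 7 days with vehicle, fenfluramine, or 3, 10 or 30 mg/kg test article. Body weight and spillage-corrected food intake were recorded daily and compared with vehicle-treated controls.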

Melanocortin receptor 4 [19] = target: T1, Melanocortin receptor 4; assay: Antagonist activity at human MC4 receptor expressed in CHO cells assessed as inhibition of alpha-MSH-stimulated cAMP production; assay type: functional, cell-based
Outline: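 CHO cells transfected with human MC4R were tested for dose-dependent inhibition of α-MSH-stimulated cAMP accumulation, measured by ELISA. IC50 was derived. Representative experiments were run 2–8 times.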

[20] = target: T2, Melanocyte-stimulating hormone receptor (Homo sapiens, UniProt Q01726); assay: Binding affinity to MC1R
Target sequence in this assay (Q01726 whole entry): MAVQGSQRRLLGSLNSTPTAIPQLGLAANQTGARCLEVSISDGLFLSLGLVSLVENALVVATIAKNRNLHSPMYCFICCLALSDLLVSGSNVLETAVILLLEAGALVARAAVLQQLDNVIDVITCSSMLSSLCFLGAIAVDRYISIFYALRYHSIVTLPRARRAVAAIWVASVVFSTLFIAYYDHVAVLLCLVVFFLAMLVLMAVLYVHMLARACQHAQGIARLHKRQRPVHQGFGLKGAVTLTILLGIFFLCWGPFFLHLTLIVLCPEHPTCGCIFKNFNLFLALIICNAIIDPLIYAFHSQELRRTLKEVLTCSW

Rattus norvegicus [21] = assay: Suppression of food intake in DIO rat at 30 mg/kg, po relative to control; assay type: functional, organism-based; design: dose 30 mg/kg
Outline: (§3)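 Male DIO rats in separate groups were dosed orally once daily, 1 h before lights out, for 7 days with vehicle, fenfluramine, or 3, 10 or 30 mg/kg compound. Food intake (corrected for spillage) and body weight were recorded daily. After 7 days, body composition was measured by EchoMRI and fasting glucose by glucometer, each relative to baseline. Significance was set at p < 0.05.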

Rattus norvegicus [22] = assay: Effect on food intake in DIO rat assessed as inhibition of feeding at 3 mg/kg, po after 6 days; assay type: functional, organism-based; design: dose 3 mg/kg; outline: as §3
Rattus norvegicus [23] = assay: Reduction of body weight in DIO rat at 30 mg/kg, po after 2 days; assay type: functional, organism-based; design: dose 30 mg/kg; outline: as §3
Rattus norvegicus [24] = assay: Increase in fat loss in po dosed DIO rat after 7 days; assay type: functional, organism-based; outline: as §3
Rattus norvegicus [25] = assay: Decrease in fasting glucose level in DIO rat at 30 mg/kg, po after 7 days; assay type: functional, organism-based; design: dose 30 mg/kg; outline: as §3
[26] = target: T2, Melanocyte-stimulating hormone receptor; conditions: 10 uM
Target sequence in this assay (Q01726 whole entry, looked up): as the sequence (Q01726 whole entry) above

T1 sequence (P32245 whole entry): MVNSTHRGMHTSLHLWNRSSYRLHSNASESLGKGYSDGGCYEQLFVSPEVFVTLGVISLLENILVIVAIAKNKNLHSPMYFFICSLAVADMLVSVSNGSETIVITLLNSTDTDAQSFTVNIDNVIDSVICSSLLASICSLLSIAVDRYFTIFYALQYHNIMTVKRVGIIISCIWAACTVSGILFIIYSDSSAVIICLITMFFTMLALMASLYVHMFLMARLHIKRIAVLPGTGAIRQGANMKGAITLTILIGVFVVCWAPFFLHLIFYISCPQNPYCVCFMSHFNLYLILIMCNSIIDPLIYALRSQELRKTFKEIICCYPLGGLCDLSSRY
Melanocortin receptor 3, sequence (P41968 whole entry): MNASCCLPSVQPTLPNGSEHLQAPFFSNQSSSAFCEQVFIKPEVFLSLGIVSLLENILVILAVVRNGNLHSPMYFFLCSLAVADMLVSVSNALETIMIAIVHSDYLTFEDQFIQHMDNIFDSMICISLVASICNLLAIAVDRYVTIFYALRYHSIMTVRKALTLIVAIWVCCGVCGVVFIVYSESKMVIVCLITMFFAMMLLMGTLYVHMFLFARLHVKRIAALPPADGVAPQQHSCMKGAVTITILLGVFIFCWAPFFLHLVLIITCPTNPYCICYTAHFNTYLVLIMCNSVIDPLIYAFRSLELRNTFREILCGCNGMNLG
Melanocortin receptor 5, sequence (P33032 whole entry): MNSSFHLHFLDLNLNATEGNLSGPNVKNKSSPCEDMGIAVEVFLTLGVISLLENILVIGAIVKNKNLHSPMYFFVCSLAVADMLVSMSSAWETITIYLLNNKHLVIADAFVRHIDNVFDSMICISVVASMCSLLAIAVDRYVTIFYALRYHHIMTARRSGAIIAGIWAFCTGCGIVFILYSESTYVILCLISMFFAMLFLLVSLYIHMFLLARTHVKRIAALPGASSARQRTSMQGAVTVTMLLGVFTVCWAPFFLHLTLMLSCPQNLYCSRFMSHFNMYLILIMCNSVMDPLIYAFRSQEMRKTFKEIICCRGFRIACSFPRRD

CCC(=O)N1C[C@@H](C(=O)N2CCN(c3ccc(C)cc3[C@@H](NC(=O)CCN(C)C)C(C)C)CC2)[C@H](c2ccc(Cl)cc2)C1
Ki (Melanocortin receptor 4 [1]): 4.6 nM | EC50 (Melanocortin receptor 4 [2]): 27 nM | Intrinsic activity (Melanocortin receptor 4 [3]): 129%

Cc1ccc(N2CCN(C(=O)[C@@H]3CN(C4CCOCC4)C[C@H]3c3ccc(Cl)cc3)CC2)c([C@@H](NC(=O)CCN)C(C)C)c1
Ki (Melanocortin receptor 4 [1]): 2.2 nM | EC50 (Melanocortin receptor 4 [2]): 6 nM | Intrinsic activity (Melanocortin receptor 4 [3]): 107%

Cc1ccc(N2CCN(C(=O)[C@@H]3CN(C4CCOCC4)C[C@H]3c3ccc(Cl)cc3)CC2)c([C@@H](NC(=O)CCN(C)C)C(C)C)c1 (stereo in doubt; 13b-1) [listing 1 of 2 here]
Ki (Melanocortin receptor 3): 260 nM | Ki (Melanocortin receptor 5): 800 nM | clearance [4]: 129 mL/min/kg | Vd [5]: 80 L/kg | half-life [6]: 7.1 h | AUC [7]: 307 ng·h/mL | Cmax [8]: 14 ng/mL | Tmax [9]: 2.7 h | AUC [10]: 114 ng·h/mL | concentration at 4 h [11]: 19 ng/g | Kp at 4 h [12]: 3 | Papp A→B [13]: 0.16 ×10⁻⁶ cm/s | Ratio (Caco-2): 23 | logD [14]: 2.6 | Kp at 168 h [15]: > 10 | bioavailability [16]: 10% | Ki (Melanocortin receptor 4 [1]): 1 nM | EC50 (Melanocortin receptor 4 [2]): 3.8 nM

CC(C)[C@H](NC(=O)CCN(C)C)c1cccc(F)c1N1CCN(C(=O)[C@@H]2CN(C(C)C)C[C@H]2c2ccc(Cl)cc2)CC1
Ki (Melanocortin receptor 4 [1]): 5.3 nM | EC50 (Melanocortin receptor 4 [2]): 20 nM | Intrinsic activity (Melanocortin receptor 4 [3]): 103%

CC(C)[C@H](NC(=O)CCN(C)C)c1cccc(F)c1N1CCN(C(=O)[C@@H]2CN(C(C)C)C[C@H]2c2ccc(F)c(F)c2)CC1
Ki (Melanocortin receptor 4 [1]): 290 nM

CCNC(C)Cc1cccc(C(F)(F)F)c1 (stereo not given)
Activity (Rattus norvegicus [17]): Active | Activity (Rattus norvegicus [18]): Active

Cc1ccc(N2CCN(C(=O)[C@@H]3CN(C4CCOCC4)C[C@H]3c3ccc(Cl)cc3)CC2)c([C@H](C(C)C)N(C)C)c1
Ki (Melanocortin receptor 4 [1]): 5.3 nM | Intrinsic activity (Melanocortin receptor 4 [3]): 35%

Cc1ccc(N2CCN(C(=O)[C@H]3CN(C4CCOCC4)C[C@@H]3c3ccc(Cl)cc3)CC2)c([C@@H](NC(=O)CCN(C)C)C(C)C)c1
IC50 (Melanocortin receptor 4 [19]): 64 nM | Ki [20]: 120 nM | Ki (Melanocortin receptor 3): 1300 nM | Ki (Melanocortin receptor 5): 530 nM | clearance [4]: 82 mL/min/kg | Vd [5]: 75 L/kg | half-life [6]: 11 h | AUC [7]: 455 ng·h/mL | Cmax [8]: 17 ng/mL | Tmax [9]: 2 h | AUC [10]: 161 ng·h/mL | concentration at 4 h [11]: 18 ng/g | Kp at 4 h [12]: 1 | bioavailability [16]: 14% | Ki (Melanocortin receptor 4 [1]): 4.7 nM | Intrinsic activity (Melanocortin receptor 4 [3]): 10%

CC(C)[C@H](NC(=O)CCN(C)C)c1cccc(F)c1N1CCN(C(=O)[C@@H]2CN(C(C)C)C[C@H]2c2ccc(C(F)(F)F)c(F)c2)CC1
Ki (Melanocortin receptor 4 [1]): 51 nM | EC50 (Melanocortin receptor 4 [2]): 340 nM | Intrinsic activity (Melanocortin receptor 4 [3]): 47%

CC(C)[C@H](NC(=O)CCN(C)C)c1cccc(F)c1N1CCN(C(=O)[C@@H]2CN(C(C)C)C[C@H]2c2ccc(Cl)cc2Cl)CC1
IC50 (Melanocortin receptor 4 [19]): 560 nM | Ki (Melanocortin receptor 4 [1]): 7.5 nM | Intrinsic activity (Melanocortin receptor 4 [3]): 24%

Cc1ccc(N2CCN(C(=O)[C@@H]3CN(C4CCOCC4)C[C@H]3c3ccc(Cl)cc3)CC2)c([C@@H](NC(=O)CCN(C)C)C(C)C)c1 (stereo in doubt; 13b-1) [listing 2 of 2 here]
Activity (Rattus norvegicus [21]): Active | Activity (Rattus norvegicus [22]): Active | Activity (Rattus norvegicus [23]): Active | Activity (Rattus norvegicus [24]): Active | Activity (Rattus norvegicus [25]): Active | Intrinsic activity (Melanocortin receptor 4 [3]): 122% | inhibition [26]: 38%

CC(C)[C@H](NC(=O)CCN(C)C)c1cccc(F)c1N1CCN(C(=O)[C@@H]2CN(C(C)C)C[C@H]2c2ccc(C(F)(F)F)cc2F)CC1
Ki (Melanocortin receptor 4 [1]): 61 nM

Cc1ccc(N2CCN(C(=O)[C@@H]3CN(C4CCOCC4)C[C@H]3c3ccc(Cl)cc3)CC2)c([C@@H](NC(=O)[C@@H](C)N)C(C)C)c1
Ki (Melanocortin receptor 4 [1]): 7.3 nM | EC50 (Melanocortin receptor 4 [2]): 17 nM | Intrinsic activity (Melanocortin receptor 4 [3]): 56%

Cc1ccc(N2CCN(C(=O)[C@@H]3CN(C4CCOCC4)C[C@H]3c3ccc(Cl)cc3)CC2)c([C@@H](N)C(C)C)c1
Ki (Melanocortin receptor 4 [1]): 12 nM | Intrinsic activity (Melanocortin receptor 4 [3]): 36%

CNCC(=O)N[C@H](c1cc(C)ccc1N1CCN(C(=O)[C@@H]2CN(C3CCOCC3)C[C@H]2c2ccc(Cl)cc2)CC1)C(C)C
Ki (Melanocortin receptor 4 [1]): 2.1 nM | EC50 (Melanocortin receptor 4 [2]): 19 nM | Intrinsic activity (Melanocortin receptor 4 [3]): 84%
